An excerpt weighted towards active compounds, which were near 3.5% of everything screened.
RGS4 block: RGS4 inhibitors, primary screen, cell-based, HEK293 M3R inducible RGS4, calcium flux | Regulator of G-protein signaling 4 (Homo sapiens), P49798 | Fluo-4 calcium flux; hits give high values; triggered by carbachol at its EC20 | B-score at 10 µM | 310,000 compounds, 0.45% hits | AID 463165, 2010;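 active = B-score, a plate-corrected calcium signal, over three deviations above library mean, with baseline fluorescence within five deviations of library mean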;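 note: RGS4 expression induced by doxycycline in cells with stable M3 receptor; B-score is computed from the integrated fluorescence ratio over baseline after carbachol; higher B-score means a larger calcium signal and so more RGS4 inhibition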
Target sequence (P49798 whole entry, looked up): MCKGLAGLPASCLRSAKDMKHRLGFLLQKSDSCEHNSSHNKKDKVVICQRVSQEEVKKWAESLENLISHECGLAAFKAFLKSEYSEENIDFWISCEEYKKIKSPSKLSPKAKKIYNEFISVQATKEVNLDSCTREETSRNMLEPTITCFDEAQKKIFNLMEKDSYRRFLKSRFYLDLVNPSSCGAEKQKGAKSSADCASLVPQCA
MrgX1 allo act: positive allosteric modulators of MrgX1, primary screen, HEK293 cells, Fluo-4 calcium flux | FDSS; hits give high values | B-score at 10 µM | 310,000 compounds, 0.63% hits | AID 588675, 2011;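 active = plate-corrected calcium response at least 3 library SD above typical, normal starting fluorescence, not activating the receptor alone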;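 note: compound read alongside a low EC10 to EC30 dose of BAM8-22 agonist; peak minus trough fluorescence over baseline measured at the second addition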
Target sequence (Q96LB2 whole entry, looked up): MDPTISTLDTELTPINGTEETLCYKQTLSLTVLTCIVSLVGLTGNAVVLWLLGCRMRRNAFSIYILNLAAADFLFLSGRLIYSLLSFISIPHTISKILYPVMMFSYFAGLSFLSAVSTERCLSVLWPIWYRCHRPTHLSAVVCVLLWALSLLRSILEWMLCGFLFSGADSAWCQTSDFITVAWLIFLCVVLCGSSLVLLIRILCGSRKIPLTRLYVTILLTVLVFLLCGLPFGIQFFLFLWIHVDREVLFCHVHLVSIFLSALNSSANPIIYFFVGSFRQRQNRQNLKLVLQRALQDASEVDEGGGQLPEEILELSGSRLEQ
MrgX1 antag: antagonists of human MrgX1 receptor, primary screen, HEK293 cells, Fluo-4 calcium flux | B-score at 10 µM | 310,000 compounds, 1.3% hits | AID 588676, 2011 | Mas-related G-protein coupled receptor member X1 (Homo sapiens), Q96LB2 | BAM8-22 antagonism; hits give low values;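 active = calcium-response B-score plate-corrected more than 3 library SD below zero, starting fluorescence within 5 deviations, no agonist response on first addition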;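 note: peak minus trough fluorescence over baseline after final BAM8-22 challenge near maximal dose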
MrgX1 agonist: agonists of human MrgX1 receptor, primary screen, HEK293 cells, Fluo-4 calcium flux | AID 588627, 2011 | 310,000 compounds, 0.44% hits | Fluo-4 calcium fluorescence, agonist mode; hits give high values | Mas-related G-protein coupled receptor member X1 (Homo sapiens), Q96LB2 | B-score at 10 µM;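 active = calcium response B-score plate-corrected fluorescence ratio at least 3 library SD, with starting fluorescence B-score inside 5 SD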
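Material: HEK293 cells stably expressing human MrgX1 receptor | Quantity: 15,000 cells per well | Times: Cells plated overnight, dye loaded 0.5 h 37 °C, 0.5 h room temperature | Measured by: Kinetic Fluo-4 NW fluorescence of intracellular calcium | Control set: Positive and negative controls per plate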
RGS4 act: RGS4 potentiators or activators, primary screen, cell-based, HEK293 M3R inducible RGS4, calcium flux; carbachol calcium flux Fluo4; hits give low values; B-score at 10 µM; 310,000 compounds, 0.92% hits;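 active = B-score of the integrated calcium signal more than 4 SD below the library mean, with starting fluorescence not abnormally high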;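 note: negative B-score means reduced calcium response which marks RGS4 activation or potentiation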
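System – HEK293 FlpIn-TREx cells, stable M3R, doxycycline-inducible RGS4 · Reagent – ECmax carbachol challenge · Times – compound preincubation 20 min at room temperature before agonist · Technique – Fluo4 fluorescence kinetic imaging of calcium · Measure – B score of integrated Fluo4 ratio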
RGS4 activ val: reduced carbachol calcium response, RGS4-induced M3R cells, confirmation, RGS4 activator project, cell-based, HEK293 M3R/RGS4 inducible, calcium flux, duplicate; shares compounds with RGS4 act; carbachol calcium flux Fluo4; inhibition, % at 10 µM; 1,100 compounds, 89% hits;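 active = inhibition above 3 SD of the buffer control wells, cut at about 41% in these data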;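 note: signal is the integrated peak-minus-minimum Fluo4 fluorescence over baseline ratio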
RGS4 act ctr: counter-screen for RGS4 activators: effect in non-induced cells. shares compounds with RGS4 act. HEK293 M3R non-induced RGS4, Fluo4 calcium flux; after carbachol challenge at its EC90. inhibition, % at 10 µM. 1,100 compounds, 82% hits. AID 602283;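 active = inhibition exceeding 3 SD of buffer-only control wells, cut at about 26% in these data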;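 note: percent drop in integrated peak-minus-baseline over baseline Fluo4 ratio after carbachol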
MrgX1 ag reconf: MrgX1 receptor agonists, duplicate retest, confirmation, HEK293 cells, Fluo-4 calcium flux; shares compounds with MrgX1 agonist; AID 602412, 2012; activation, % at 10 µM; 600 compounds, 78% hits; Fluo-4 calcium fluorescence, FDSS;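 active = calcium signal rise, corrected for plate position, at least 3 library SD high, with starting brightness within 5 such deviations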
MrgX1 allo conf: MrgX1 positive allosteric modulators, duplicate retest, confirmation, HEK293 cells, Fluo-4 calcium flux | shares compounds with MrgX1 allo act | Fluo-4 calcium fluorescence, FDSS | activation (ratio percentage), % at 10 µM | 1,200 compounds, 13% hits | AID 602413, 2012;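 active = ratio at least 3 SD above the weak peptide control, stable starting fluorescence, no direct agonism earlier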;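 note: compound followed by low BAM8-22 agonist challenge near EC20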
MrgX1 antag conf: MrgX1 receptor antagonists, duplicate retest, confirmation, HEK293 cells, Fluo-4 calcium flux; remaining BAM8-22 calcium response % of control (hits give low values), % at 10 µM; 2,300 compounds, 19% hits; AID 602420, 2012; shares compounds with MrgX1 antag; BAM8-22 calcium flux; hits give low values;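 active = remaining agonist calcium response no higher than 100% minus 3 SD of agonist-only control wells, with starting fluorescence near control levels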;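 note: agonist BAM8-22 given at a near maximal EC90 to ECmax level; peak minus minimum fluorescence divided by baseline after agonist addition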
HEK293 Ca flux: nonspecific calcium signal in parental HEK293, confirmation, counter-screen for MrgX1 antagonist project, parental HEK293 cells, Fluo-4 calcium flux; Fluo-4 calcium fluorescence, FDSS; shares compounds with MrgX1 antag; 4,000 compounds, 2% hits; fluorescence ratio F(max-min)/F0 at 10 µM;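 active = duplicate-averaged calcium fluorescence ratio at least three times the standard deviation of buffer wells, a nonspecific response in parental cells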
HEK293 Ca counter: calcium response in parental HEK293 cells, primary screen, counter-screen for MrgX1 allosteric activator project, cell-based, Fluo-4 calcium flux, duplicate; shares compounds with MrgX1 antag; Fluo-4 fluorescence ratio; hits give high values; fluorescence ratio F(max-min)/F0 at 10 µM; 4,000 compounds, 0.4% hits; AID 624114, 2012;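 active = calcium fluorescence ratio, averaged over duplicates, at least 3 SD of the buffer-well ratio, meaning a nonspecific response in receptor-free cells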;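 note: untransfected parental HEK293 lacking MrgX1 used as counterscreen for MrgX1 allosteric activators; fluorescence change taken during the second addition on a kinetic imager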
HEK293 Ca cntr2: calcium response in parental HEK293 cells, primary screen, counter-screen for MrgX1 agonist project, cell-based, Fluo-4 calcium flux, duplicate, agonist mode; shares compounds with MrgX1 antag; Fluo-4 calcium fluorescence (FDSS); hits give high values; fluorescence ratio F(max-min)/F0 at 10 µM; 4,000 compounds, 8.7% hits;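 active = calcium fluorescence ratio at least three times the spread of buffer wells, meaning a non-specific response in parental cells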
* hit, by the source's call; i = inactive; x = no result shown.

SMILES | RGS4 block | MrgX1 allo act | MrgX1 antag | MrgX1 agonist | RGS4 act | RGS4 activ val | RGS4 act ctr | MrgX1 antag conf | HEK293 Ca flux | HEK293 Ca counter | HEK293 Ca cntr2 | others
COc1cc(OC)cc(C(=O)NC(=S)NNC(=O)[C@H]2C[C@@H]2c2ccccc2)c1 | i | i | i | 109* | -11* | 84.5* | 77.3* | x | i | i | 110* | MrgX1 ag reconf=580.2%*
NN/C(=C\[N+](=O)[O-])Nc1ccc(Cl)cc1 | i | i | i | i | i | x | x | x | x | x | x
CCN(CC)CC#CC(OC)(c1ccccc1)c1ccccc1 | i | 8.03* | i | i | -9.68* | 92.5* | 88.3* | x | i | i | i | MrgX1 allo conf=i
CCCCn1c(=O)[nH]c(=O)c2c1ncn2Cc1ccco1 | i | i | i | i | i | x | x | x | x | x | x
C=CCn1c(SCCN2CCCC2)nc2c([nH]c3ccccc32)c1=O | i | i | -4.59* | i | -8.45* | 63.5* | 0.0 | i | i | i | i
Cc1onc(-c2c(Cl)cccc2Cl)c1C(=O)NC1CCCCC1 | i | i | i | i | i | x | x | x | x | x | x
CCCCOc1ccc(C(C)NC(=O)C2CCCN(S(=O)(=O)CCC)C2)cc1 (configuration not stated) | i | i | i | i | i | x | x | x | x | x | x
Cc1nc(Nc2nc(CSc3nc4ccccc4[nH]3)cc(=O)[nH]2)nc2ccccc12 | i | i | -5.17* | i | -13* | 61.5* | 0.0 | 82.7%* | i | i | i
N#Cc1c(-c2ccccc2)cc(-c2ccccc2)[nH]c1=O | i | i | i | i | i | x | x | x | x | x | x
NC(=O)C1CCN(CC(O)COCc2ccccc2Cl)CC1 (configuration not stated) | i | i | i | i | i | x | x | x | x | x | x
CCOC(=O)c1cccc(Nc2nc(-c3cccnc3)nc3ccccc23)c1 | i | i | -4.58* | i | -8.06* | 57.0* | 0.0 | i | i | i | i
